# In ChEMBL document CHEMBL1681705, “Optimisation of ITK inhibitors through successive iterative design cycles” (Bioorg Med Chem Lett, 2011):
# How the values were obtained:
# [1] = biological target: T1, Tyrosine-protein kinase ITK/TSK (Homo sapiens, UniProt Q08881); assay: Inhibition of recombinant GST-tagged full-length ITK expressed in baculovirus expression system after 30 mins by scintillation proximity assay
# T1 sequence (Q08881 whole entry): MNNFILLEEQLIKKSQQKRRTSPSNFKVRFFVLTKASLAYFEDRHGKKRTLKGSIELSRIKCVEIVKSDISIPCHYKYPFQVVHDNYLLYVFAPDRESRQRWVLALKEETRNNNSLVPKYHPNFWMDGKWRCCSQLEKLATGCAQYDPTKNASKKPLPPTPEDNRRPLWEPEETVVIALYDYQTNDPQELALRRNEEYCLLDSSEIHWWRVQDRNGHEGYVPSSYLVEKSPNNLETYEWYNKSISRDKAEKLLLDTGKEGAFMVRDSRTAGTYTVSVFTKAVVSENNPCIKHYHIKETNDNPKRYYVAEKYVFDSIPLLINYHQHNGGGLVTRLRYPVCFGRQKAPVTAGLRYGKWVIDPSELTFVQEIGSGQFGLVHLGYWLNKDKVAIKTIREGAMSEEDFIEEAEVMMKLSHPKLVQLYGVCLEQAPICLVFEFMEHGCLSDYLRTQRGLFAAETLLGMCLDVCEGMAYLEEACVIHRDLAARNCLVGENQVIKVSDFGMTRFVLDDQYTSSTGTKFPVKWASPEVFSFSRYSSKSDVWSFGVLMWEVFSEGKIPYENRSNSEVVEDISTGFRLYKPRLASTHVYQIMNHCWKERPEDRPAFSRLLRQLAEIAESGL
# [2] = biological target: T2, Interleukin-1 receptor-associated kinase 4 (Homo sapiens) (UniProt Q9NWZ3); assay: Inhibition of IRAK4 at 1 uM
# T2 sequence (whole entry): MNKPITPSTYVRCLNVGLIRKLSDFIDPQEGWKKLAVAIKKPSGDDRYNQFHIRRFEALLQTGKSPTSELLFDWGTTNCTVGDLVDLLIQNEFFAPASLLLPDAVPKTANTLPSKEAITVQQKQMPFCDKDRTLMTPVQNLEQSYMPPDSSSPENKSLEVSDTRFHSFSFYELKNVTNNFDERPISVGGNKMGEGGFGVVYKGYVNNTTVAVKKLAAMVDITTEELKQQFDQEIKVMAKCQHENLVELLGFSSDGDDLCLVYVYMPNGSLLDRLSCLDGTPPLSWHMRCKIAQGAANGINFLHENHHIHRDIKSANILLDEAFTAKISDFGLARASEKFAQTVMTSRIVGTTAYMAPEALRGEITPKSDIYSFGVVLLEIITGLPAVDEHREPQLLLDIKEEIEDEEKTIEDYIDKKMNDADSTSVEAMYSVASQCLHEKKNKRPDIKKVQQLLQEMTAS
# Summary of the method: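 Single-point profiling in a panel of 108 kinases. Each selected inhibitor was tested at two concentrations, 0.1 and 1.0 micromolar. Values are reported as inhibition at each concentration.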
# cells = details: Homo sapiens, T-cell
# [3] = biological target: ALK tyrosine kinase receptor (Homo sapiens) (UniProt Q9UM73); assay: Inhibition of ALK at 1 uM; values are per cent of control
# [4] = biological target: T3, Serine/threonine-protein kinase Sgk1 (Homo sapiens) (UniProt O00141); assay: Inhibition of SGK at 0.1 uM; values are per cent of control
# T3 sequence (whole entry): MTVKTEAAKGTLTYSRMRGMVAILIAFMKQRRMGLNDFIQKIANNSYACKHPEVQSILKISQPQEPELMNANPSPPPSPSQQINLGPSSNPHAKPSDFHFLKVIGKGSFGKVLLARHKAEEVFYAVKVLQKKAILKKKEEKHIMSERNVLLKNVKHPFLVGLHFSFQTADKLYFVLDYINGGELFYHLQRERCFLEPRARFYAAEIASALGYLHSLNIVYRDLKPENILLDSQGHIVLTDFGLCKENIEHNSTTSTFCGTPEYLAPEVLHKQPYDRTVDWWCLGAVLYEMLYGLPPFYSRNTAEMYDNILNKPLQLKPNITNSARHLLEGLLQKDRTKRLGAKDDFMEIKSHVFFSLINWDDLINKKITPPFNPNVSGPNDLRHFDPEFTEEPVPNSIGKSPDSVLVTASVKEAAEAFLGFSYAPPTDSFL
# [5] = biological target: Proto-oncogene tyrosine-protein kinase Src (Homo sapiens) (UniProt P12931); assay: Inhibition of c-SRC at 1 uM; values are per cent of control
# [6] = biological target: Receptor tyrosine-protein kinase erbB-4 (Homo sapiens) (UniProt Q15303); assay: Inhibition of ErbB4 at 0.1 uM; values are per cent of control
# [7] = biological target: T4, Inhibitor of nuclear factor kappa-B kinase subunit beta (Homo sapiens) (UniProt O14920); assay: Inhibition of IKK-beta at 1 uM; values are per cent of control
# T4 sequence (whole entry): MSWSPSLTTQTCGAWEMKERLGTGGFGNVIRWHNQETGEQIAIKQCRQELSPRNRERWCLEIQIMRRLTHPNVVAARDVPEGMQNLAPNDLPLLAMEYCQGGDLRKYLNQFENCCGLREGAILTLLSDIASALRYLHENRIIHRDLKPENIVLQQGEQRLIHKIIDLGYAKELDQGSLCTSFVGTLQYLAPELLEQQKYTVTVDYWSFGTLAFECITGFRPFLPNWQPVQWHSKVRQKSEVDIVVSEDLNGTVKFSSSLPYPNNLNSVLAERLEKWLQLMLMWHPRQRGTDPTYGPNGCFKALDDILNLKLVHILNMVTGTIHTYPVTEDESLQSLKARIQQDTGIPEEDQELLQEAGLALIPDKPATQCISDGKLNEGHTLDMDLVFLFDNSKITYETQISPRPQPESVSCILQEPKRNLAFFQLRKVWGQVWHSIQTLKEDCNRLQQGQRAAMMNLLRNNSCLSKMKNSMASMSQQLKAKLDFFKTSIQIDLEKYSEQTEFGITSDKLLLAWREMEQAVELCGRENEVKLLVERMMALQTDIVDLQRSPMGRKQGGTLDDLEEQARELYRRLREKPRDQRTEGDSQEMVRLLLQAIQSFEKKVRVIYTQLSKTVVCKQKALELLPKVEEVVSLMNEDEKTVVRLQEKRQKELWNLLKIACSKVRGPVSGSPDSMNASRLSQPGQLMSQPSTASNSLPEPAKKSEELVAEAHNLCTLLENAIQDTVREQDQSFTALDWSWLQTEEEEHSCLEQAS
# Proto-oncogene tyrosine-protein kinase Src (Homo sapiens), sequence (P12931 2-536 limits assumed): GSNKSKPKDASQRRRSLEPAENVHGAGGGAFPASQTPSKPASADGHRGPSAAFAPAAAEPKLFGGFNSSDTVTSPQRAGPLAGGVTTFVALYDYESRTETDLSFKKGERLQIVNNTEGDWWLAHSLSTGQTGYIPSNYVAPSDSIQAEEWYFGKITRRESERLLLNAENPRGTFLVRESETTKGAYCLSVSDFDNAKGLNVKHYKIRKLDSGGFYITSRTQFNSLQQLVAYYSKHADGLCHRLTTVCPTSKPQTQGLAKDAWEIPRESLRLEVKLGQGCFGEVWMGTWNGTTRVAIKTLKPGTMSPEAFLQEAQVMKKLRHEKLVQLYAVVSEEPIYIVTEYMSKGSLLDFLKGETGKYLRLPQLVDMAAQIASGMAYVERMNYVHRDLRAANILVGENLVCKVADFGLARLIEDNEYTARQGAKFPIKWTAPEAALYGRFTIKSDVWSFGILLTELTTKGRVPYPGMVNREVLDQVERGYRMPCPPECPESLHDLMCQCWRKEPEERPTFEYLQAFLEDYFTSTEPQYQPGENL
# Receptor tyrosine-protein kinase erbB-4 (Homo sapiens), sequence (Q15303 whole entry): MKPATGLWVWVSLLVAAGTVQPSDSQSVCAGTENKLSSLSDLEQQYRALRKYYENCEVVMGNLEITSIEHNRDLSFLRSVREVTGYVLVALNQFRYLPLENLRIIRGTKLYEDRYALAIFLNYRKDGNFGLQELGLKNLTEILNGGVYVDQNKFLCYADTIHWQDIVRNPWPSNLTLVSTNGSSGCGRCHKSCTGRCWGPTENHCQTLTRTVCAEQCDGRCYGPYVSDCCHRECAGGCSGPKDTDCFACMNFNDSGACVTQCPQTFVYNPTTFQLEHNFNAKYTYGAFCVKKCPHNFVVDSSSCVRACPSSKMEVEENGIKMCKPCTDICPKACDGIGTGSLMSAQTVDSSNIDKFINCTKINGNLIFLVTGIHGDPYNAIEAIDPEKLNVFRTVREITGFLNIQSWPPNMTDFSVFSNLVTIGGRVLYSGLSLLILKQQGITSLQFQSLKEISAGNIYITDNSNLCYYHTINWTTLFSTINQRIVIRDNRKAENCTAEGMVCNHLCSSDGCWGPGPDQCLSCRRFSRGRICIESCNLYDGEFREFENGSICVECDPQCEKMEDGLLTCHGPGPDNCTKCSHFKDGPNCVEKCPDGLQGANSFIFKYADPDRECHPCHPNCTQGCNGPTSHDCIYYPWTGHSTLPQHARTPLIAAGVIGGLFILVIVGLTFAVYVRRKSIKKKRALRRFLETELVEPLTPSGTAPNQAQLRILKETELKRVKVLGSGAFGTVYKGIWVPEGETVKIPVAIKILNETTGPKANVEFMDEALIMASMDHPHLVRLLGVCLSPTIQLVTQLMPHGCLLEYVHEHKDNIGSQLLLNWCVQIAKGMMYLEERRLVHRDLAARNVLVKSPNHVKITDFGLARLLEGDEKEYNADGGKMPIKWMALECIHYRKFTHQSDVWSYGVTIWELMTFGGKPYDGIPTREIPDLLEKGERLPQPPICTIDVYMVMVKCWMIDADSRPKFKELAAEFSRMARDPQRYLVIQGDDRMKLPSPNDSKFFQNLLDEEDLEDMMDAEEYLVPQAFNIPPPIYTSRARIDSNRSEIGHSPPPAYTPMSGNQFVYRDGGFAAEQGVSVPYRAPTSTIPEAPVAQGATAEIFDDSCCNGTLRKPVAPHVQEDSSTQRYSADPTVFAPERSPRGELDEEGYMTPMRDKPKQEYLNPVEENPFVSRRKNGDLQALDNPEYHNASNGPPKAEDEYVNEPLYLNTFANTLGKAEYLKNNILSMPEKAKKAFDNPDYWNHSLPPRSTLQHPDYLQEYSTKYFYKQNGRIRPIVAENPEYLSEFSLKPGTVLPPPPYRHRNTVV
# ALK tyrosine kinase receptor (Homo sapiens), sequence (Q9UM73 19-1620 limits assumed): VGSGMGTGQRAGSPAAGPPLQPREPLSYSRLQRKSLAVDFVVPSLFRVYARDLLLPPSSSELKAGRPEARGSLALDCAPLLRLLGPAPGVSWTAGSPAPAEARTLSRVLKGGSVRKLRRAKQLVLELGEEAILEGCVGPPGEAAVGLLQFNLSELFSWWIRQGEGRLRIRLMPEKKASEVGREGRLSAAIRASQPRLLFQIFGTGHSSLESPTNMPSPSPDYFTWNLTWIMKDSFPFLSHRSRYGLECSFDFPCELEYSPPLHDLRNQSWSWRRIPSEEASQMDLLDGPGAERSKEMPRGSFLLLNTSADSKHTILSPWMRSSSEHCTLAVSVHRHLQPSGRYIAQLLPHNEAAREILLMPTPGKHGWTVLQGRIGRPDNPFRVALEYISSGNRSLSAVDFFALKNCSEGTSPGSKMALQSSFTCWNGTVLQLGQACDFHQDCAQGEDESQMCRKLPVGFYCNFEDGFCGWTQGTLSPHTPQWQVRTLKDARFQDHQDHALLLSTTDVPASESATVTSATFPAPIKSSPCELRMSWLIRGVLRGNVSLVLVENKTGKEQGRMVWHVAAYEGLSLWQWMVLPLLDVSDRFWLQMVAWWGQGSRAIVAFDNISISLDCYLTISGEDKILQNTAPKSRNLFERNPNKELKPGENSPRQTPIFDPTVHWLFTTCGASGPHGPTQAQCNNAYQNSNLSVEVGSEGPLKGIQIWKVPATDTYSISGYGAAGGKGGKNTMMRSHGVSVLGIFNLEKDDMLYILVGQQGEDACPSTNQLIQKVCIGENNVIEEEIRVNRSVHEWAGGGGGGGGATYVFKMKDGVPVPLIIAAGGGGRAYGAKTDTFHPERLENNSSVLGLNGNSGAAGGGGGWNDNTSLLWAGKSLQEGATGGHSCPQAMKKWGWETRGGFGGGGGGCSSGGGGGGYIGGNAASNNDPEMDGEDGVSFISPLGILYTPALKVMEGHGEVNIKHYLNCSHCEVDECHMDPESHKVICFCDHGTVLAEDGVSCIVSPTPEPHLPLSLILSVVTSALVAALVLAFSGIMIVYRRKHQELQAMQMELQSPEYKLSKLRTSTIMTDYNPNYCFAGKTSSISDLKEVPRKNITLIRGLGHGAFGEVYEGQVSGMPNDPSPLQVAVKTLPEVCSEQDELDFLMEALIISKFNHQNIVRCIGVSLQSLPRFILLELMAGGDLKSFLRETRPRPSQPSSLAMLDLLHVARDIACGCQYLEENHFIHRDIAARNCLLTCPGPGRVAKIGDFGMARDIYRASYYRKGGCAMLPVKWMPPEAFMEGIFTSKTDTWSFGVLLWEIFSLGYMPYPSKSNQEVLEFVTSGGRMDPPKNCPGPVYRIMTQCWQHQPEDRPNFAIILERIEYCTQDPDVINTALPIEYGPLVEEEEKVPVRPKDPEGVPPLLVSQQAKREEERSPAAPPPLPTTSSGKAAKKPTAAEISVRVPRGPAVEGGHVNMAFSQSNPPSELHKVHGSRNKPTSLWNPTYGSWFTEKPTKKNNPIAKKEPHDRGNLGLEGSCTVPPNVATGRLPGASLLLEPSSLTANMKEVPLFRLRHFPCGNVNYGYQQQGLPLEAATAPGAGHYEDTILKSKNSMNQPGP
SMILES,IC50 [1],inhibition [2],IC50 (cells),residual activity [3],residual activity [4],residual activity [5],residual activity [6],residual activity [7]
Cc1ccc2cc(-c3n[nH]c4ccc(NC5CCN(Cc6ccccc6)CC5)cc34)[nH]c2c1,23 nM,3%,500 nM,4%,121%,1%,43%,102%
Cc1ccc2cc(-c3n[nH]c4ccc(NC5CCNC5)cc34)[nH]c2c1 (stereo unspecified),11 nM,0%,20 nM,5%,63%,5%,81%,76%
